Results taken from ChEMBL document CHEMBL1151955, “Activation of PPARgamma by metabolites from the flowers of purple coneflower (Echinacea purpurea)” (J Nat Prod, 2009).
The source made the active and inactive calls. No cut-off for these calls is given here.

Tests used:
[1] = molecular target: T1, Peroxisome proliferator-activated receptor gamma (Homo sapiens) (UniProt P37231); assay: Agonist activity at human PPARgamma ligand binding domain expressed in MEF cells co-transfected with Gal4-responsive luciferase vector assessed as photinus/renilla luciferase activity at 100 uM by transactivation assay relative to control; assay type: cell-based
T1 sequence (whole entry): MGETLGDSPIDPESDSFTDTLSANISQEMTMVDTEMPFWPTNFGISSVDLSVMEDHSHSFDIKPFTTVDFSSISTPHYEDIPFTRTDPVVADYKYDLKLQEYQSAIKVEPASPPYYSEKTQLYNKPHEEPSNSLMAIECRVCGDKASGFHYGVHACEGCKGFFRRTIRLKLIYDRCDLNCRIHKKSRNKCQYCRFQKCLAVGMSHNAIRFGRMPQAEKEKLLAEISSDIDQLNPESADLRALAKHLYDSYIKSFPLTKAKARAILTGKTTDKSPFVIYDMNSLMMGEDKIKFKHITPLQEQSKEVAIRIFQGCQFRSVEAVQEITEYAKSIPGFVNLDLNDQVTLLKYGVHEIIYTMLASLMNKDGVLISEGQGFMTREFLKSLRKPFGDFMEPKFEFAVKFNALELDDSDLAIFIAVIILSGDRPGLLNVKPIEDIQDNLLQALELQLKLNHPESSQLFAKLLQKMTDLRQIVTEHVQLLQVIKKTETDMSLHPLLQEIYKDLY
How it was run: (§1)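 Mouse embryonic fibroblasts were transiently transfected at 50-70% confluence. Each well got 2.5 ng pRL-CMV Renilla vector, 30 ng Gal4-responsive luciferase reporter and 15 ng pM-hPPARγ-LBD. Medium was changed at 6 h to DMEM with vehicle (0.1% DMSO), 1 µM rosiglitazone or compound. Cells were lysed 18 h post-transfection for dual luciferase. Photinus was normalized to Renilla and expressed as fold over vehicle. Triplicates, each read in duplicate.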

MEF = assay: Apparent cytotoxicity against MEF at 100 uM; assay type: cell-based; conditions: mouse
[2] = molecular target: T1, Peroxisome proliferator-activated receptor gamma (Homo sapiens); assay: Agonist activity at human PPARgamma ligand binding domain expressed in MEF cells co-transfected with Gal4-responsive luciferase vector assessed as photinus/renilla luciferase activity at 30 uM by transactivation assay relative to control; assay type: cell-based; how it was run: as §1
3T3-L1 [3] = assay: Induction of adipocytes differentiation in mouse 3T3L1 cells at > 200 uM treated after 48 hrs postconfluence measured after 8 days using DEX protocol; assay type: functional, cell-based
How it was run: (§2)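 3T3-L1 cells were grown in DMEM with 10% calf serum. Two days postconfluence (day 0) they were induced in DMEM/10% FBS with compound plus 1 µM dexamethasone, then refed at 48 h with compound. From day 4 medium was DMEM/10% FBS, changed every second day. At day 8 cells were formaldehyde-fixed and stained for triacylglycerol with Oil Red O. Triplicate, three concentrations.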

3T3-L1 [4] = assay: Induction of adipocytes differentiation in mouse 3T3L1 cells at > 200 uM treated after 48 hrs postconfluence measured after 8 days using MDI protocol; assay type: functional, cell-based
How it was run: (§3)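 3T3-L1 cells were induced two days postconfluence in DMEM/10% FBS with compound plus 1 µM dexamethasone, 0.5 mM isobutylmethylxanthine and 1 µg/mL insulin. At 48 h they were refed with compound and 1 µg/mL insulin. From day 4 medium was DMEM/10% FBS, changed every second day. At day 8 cells were formaldehyde-fixed and stained with Oil Red O. Triplicate, three concentrations.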

3T3-L1 [5] = assay: Increase in insulin-stimulated [14C]2-deoxy-D-glucose uptake in mouse 3T3L1 cells after 48 hrs by scintillation counting; assay type: functional, cell-based
How it was run: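 MDI-differentiated 3T3-L1 adipocytes were treated with compound or 1 µM rosiglitazone from day 8 for 48 h, then serum-starved 2 h at 37 °C. Cells were incubated in KRHB pH 7.4 for 30 min, insulin was added for 15 min, then [14C]2-deoxy-D-glucose at 1.0 mM final glucose for 15 min. Background came from 20 µM cytochalasin B wells. Scintillation counting, 8 wells per condition, mean ± SEM.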

[6] = molecular target: T1, Peroxisome proliferator-activated receptor gamma (Homo sapiens); assay: Agonist activity at human PPARgamma ligand binding domain expressed in MEF cells co-transfected with Gal4-responsive luciferase vector assessed as photinus/renilla luciferase activity at 80 uM by transactivation assay relative to control; assay type: cell-based; how it was run: as §1
3T3-L1 [7] = assay: Induction of adipocytes differentiation in mouse 3T3L1 cells treated after 48 hrs postconfluence measured after 8 days using DEX protocol; assay type: functional, cell-based; how it was run: as §2
3T3-L1 [8] = assay: Induction of adipocytes differentiation in mouse 3T3L1 cells treated after 48 hrs postconfluence measured after 8 days using MDI protocol; assay type: functional, cell-based; how it was run: as §3
[9] = molecular target: T1, Peroxisome proliferator-activated receptor gamma (Homo sapiens); assay: Agonist activity at human PPARgamma ligand binding domain expressed in MEF cells co-transfected with Gal4-responsive luciferase vector assessed as photinus/renilla luciferase activity at 40 uM by transactivation assay relative to control; assay type: cell-based; how it was run: as §1

**Q.** With `C/C=C/C=C\CC/C=C/C=C/C(=O)NCC(C)C` as the compound, how does the fold change (FC) [1] read?
**A.** 2

**Q.** Which Activity (MEF) does the source give for `C/C=C/C=C\C/C=C\CCCCC/C=C/C(=O)NCC(C)C` here?
**A.** Toxic

**Q.** And the fold change (FC) [2]?
**A.** 10

**Q.** And the Activity (3T3-L1 [3])?
**A.** inactive

**Q.** And the Activity (3T3-L1 [4])?
**A.** inactive

**Q.** What about the Activity (3T3-L1 [5]) of the same compound?
**A.** Dose-dependent effect

**Q.** What does the source list for `CCCCCCC/C=C/C=C/C(=O)NCC(C)C`?
**A.** fold change (FC) [6]: 4; Activity (MEF): Toxic; Activity (3T3-L1 [7]): Active; Activity (3T3-L1 [8]): Active

**Q.** How did the fold change (FC) [9] turn out when `CC/C=C\C/C=C\C/C=C\CCCCCCCC(=O)O` was run?
**A.** 10

**Q.** `C/C=C\C#CCC/C=C\C=C\C(=O)NCC(C)C` was tested. Which fold change (FC) [1] did it give?
**A.** 2

**Q.** For `CCCCC/C=C\C/C=C\CCCCCCCC(=O)O`, which fold change (FC) [9] is on record?
**A.** 10

**Q.** Which fold change (FC) [9] does the source give for `CCCCCC/C=C\CCCCCCCC(=O)O` here?
**A.** 10

**Q.** With `C/C=C\C=C/CC/C=C/C=C/C(=O)NCC(C)C` as the compound, how does the fold change (FC) [1] read?
**A.** 2
